{"data": "Published values collected from several papers", "target": "Serine/threonine-protein kinase 17B (STK17B, Homo sapiens, UniProt O94768)", "Sequence (O94768 1-372, as in one of the studies)": "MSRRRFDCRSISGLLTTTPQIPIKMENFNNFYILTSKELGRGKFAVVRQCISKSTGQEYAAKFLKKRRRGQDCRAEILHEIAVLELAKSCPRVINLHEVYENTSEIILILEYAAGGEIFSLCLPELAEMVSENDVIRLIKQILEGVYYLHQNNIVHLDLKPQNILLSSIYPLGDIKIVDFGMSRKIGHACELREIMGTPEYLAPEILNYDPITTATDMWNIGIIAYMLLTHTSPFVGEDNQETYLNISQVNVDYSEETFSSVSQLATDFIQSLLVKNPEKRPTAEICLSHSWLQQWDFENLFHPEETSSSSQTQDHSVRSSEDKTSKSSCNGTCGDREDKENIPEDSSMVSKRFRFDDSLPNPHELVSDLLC", "note": "Lines come from different studies, so protocols differ."}
{"SMILES": "c1cnn2ncc(-c3ccnc(N4CCC45COC5)n3)c2c1", "test": "binding", "setting": "1 µM", "remaining binding": "100%"}
{"SMILES": "CCN1CCN(Cc2ccc(C(=O)Nc3ccc(C)c(Oc4ccc5c(c4)CC(=O)N5)c3)cc2C(F)(F)F)CC1", "test": "binding, competition with immobilised ligand", "setting": "1 µM", "remaining binding": "100%"}
{"SMILES": "CCCOc1ccc([C@H]2[C@H](C(=O)O)[C@@H](c3ccc4c(c3)OCO4)CN2CC(=O)Nc2c(CC)cccc2CC)cc1", "test": "cell-free assay, competition with immobilised ligand", "setting": "1 µM", "remaining binding": "91%"}
{"SMILES": "O=C(NCCCN1CCOCC1)c1ccc(Nc2ncc(Cl)c(-c3ccc(Cl)s3)n2)cc1", "test": "binding, competition with immobilised ligand", "setting": "1 µM", "remaining binding": "0.45%"}
{"SMILES": "c1cncc(-c2cccc(Nc3nccc(NC4CCCCC4)n3)c2)c1", "test": "binding, competition with immobilised ligand", "setting": "10 µM", "remaining binding": "77%"}
{"SMILES": "CN(C)c1ncc(F)c(-c2cnn3ncccc23)n1", "test": "binding", "setting": "1 µM", "remaining binding": "87%"}
{"SMILES": "FC(F)(F)Oc1cccc(-c2cnc3ccc(-c4ccncc4)nn23)c1", "test": "cell-free assay, competition with immobilised ligand", "setting": "5 µM", "remaining binding": "85%"}
{"SMILES": "Cn1cc(Cl)c2c(Oc3c(F)cc(Nc4cc(Cl)nc(N)n4)cc3F)ccnc21", "test": "cell-free assay, competition with immobilised ligand", "setting": "0.1 µM", "remaining binding": "84%"}
{"SMILES": "Cc1cnn2ncc(-c3ccnc(N(C)C)n3)c2c1", "test": "binding", "setting": "1 µM", "remaining binding": "100%"}
{"SMILES": "O=C(NCC1CCOCC1)c1n[nH]cc1NC(=O)c1c(F)cccc1F", "test": "binding, competition with immobilised ligand", "setting": "1 µM", "remaining binding": "91%"}
{"SMILES": "C[C@@H]1CCN(c2nccc(-c3cnn4ncccc34)n2)C1", "test": "binding", "setting": "1 µM", "remaining binding": "100%"}
{"SMILES": "O=C(NCCCN1CCOCC1)c1ccc(Nc2nccc(-c3cc4ccccc4s3)n2)cc1", "test": "binding, competition with immobilised ligand", "setting": "1 µM", "remaining binding": "0%"}
{"SMILES": "CN([C@@H]1CCc2c(CC(=O)O)c3cc(S(C)(=O)=O)ccc3n2C1)S(=O)(=O)c1ccc(F)cc1", "test": "cell-free assay, competition with immobilised ligand", "setting": "1 µM", "remaining binding": "85%"}
{"SMILES": "Cc1cnc(Nc2ccc(C(=O)N3CCC(N4CCCC4)CC3)cc2)nc1-c1cc2ccccc2s1", "test": "binding, competition with immobilised ligand", "setting": "1 µM", "remaining binding": "0%"}
{"SMILES": "C[C@@H]1CN(c2cc(-c3n[nH]c4ccc(OC5(C)CC5)cc34)ncn2)C[C@H](C)O1", "test": "cell-free assay, competition with immobilised ligand", "setting": "0.1 µM", "remaining binding": "96%"}
{"SMILES": "Nc1ncc2c(n1)-c1c([nH]c3ccc(C#CC4CC4)cc13)CCCC2", "test": "binding, competition with immobilised ligand", "setting": "1 µM", "remaining binding": "96%"}
{"SMILES": "N[C@@H]1CCN(c2nccc(-c3cnn4ncccc34)n2)C1", "test": "binding", "setting": "1 µM", "remaining binding": "100%"}
{"SMILES": "CNC(=O)[C@@H]1CC[C@@H](n2c(-c3ccc4cnccc4c3)nc3ccc(C(=O)NCc4cccc(C(N)=O)c4)cc32)C1", "test": "binding, competition with immobilised ligand", "setting": "1 µM", "remaining binding": "99%"}
{"SMILES": "CNC(=O)Nc1ccc2c(c1)[C@@]1(CC2)OC(=O)N(CC(=O)N(Cc2ccc(F)cc2)[C@@H](C)C(F)(F)F)C1=O", "test": "cell-free assay, competition with immobilised ligand", "setting": "1 µM", "remaining binding": "77%"}
{"SMILES": "CC1CCCN1c1nccc(-c2cnn3ncccc23)n1 (stereo not shown)", "test": "binding", "setting": "1 µM", "remaining binding": "100%"}
{"SMILES": "Cc1noc([C@H]2C[C@@H](c3ccc(C(F)(F)F)cc3)CN(C(=O)N3CCS(=O)(=O)C3)C2)n1", "test": "cell-free assay, competition with immobilised ligand", "setting": "1 µM", "remaining binding": "100%"}
{"SMILES": "COc1cnc(Nc2cccc(S(N)(=O)=O)c2)nc1N1CCN(c2ccccc2)C(=O)C1", "test": "binding, competition with immobilised ligand", "setting": "1 µM", "remaining binding": "89%"}
